Experimental data: ChEMBL document CHEMBL4706494, “Design, synthesis characterization and biological evaluation of novel multi-isoform ALDH inhibitors as potential anticancer agents” (Eur J Med Chem, 2020)
Activity calls are given as the source filed them. No cut-off for these calls is given here.

Key:
[1] = target: T1, Aldehyde dehydrogenase, dimeric NADP-preferring (Homo sapiens, UniProt P30838); assay: Inhibition of ALDH3A1 (unknown origin) assessed as NADH formation using 4-nitrobenzaldehyde as substrate
T1 sequence (P30838 whole entry): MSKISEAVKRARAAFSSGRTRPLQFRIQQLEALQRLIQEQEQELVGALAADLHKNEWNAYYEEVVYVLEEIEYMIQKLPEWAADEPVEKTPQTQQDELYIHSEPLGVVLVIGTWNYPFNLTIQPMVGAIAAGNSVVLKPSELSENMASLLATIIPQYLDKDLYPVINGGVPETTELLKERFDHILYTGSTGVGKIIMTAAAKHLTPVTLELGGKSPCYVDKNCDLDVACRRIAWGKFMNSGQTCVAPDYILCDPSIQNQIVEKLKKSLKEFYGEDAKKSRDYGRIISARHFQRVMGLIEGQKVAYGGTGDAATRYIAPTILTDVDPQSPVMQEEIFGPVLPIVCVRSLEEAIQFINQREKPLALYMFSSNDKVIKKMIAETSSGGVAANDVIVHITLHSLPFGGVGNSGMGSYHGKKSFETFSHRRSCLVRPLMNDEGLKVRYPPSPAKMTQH
Method in brief: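 Protein at 0.2 µg/mL exposed 15 min to graded inhibitor concentrations. 1 mM 4-nitrobenzaldehyde substrate with NAD+ then added, run as for the ALDH1A1 assay.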

[2] = target: T2, Aldehyde dehydrogenase 1A1 (Homo sapiens, UniProt P00352); assay: Inhibition of ALDH1A1 (unknown origin) assessed as NADH formation using propionaldehyde as substrate
T2 sequence (P00352 whole entry): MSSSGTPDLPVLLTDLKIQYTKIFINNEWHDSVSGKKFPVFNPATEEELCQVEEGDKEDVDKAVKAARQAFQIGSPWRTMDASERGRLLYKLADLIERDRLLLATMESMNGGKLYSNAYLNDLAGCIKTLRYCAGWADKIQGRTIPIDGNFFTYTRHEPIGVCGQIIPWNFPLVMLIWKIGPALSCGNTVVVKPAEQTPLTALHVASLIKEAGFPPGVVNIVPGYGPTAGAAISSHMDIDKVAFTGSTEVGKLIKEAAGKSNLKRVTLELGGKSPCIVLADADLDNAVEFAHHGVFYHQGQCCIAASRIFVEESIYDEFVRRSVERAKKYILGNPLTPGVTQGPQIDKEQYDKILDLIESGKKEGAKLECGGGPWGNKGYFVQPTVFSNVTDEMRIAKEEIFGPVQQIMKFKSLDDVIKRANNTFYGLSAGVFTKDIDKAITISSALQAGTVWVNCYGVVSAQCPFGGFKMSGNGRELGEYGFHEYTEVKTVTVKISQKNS

[3] = target: T3, Aldehyde dehydrogenase, mitochondrial (Homo sapiens, UniProt P05091); assay: Inhibition of ALDH2 (unknown origin) assessed as NADH formation using acetaldehyde as substrate
T3 sequence (P05091 whole entry): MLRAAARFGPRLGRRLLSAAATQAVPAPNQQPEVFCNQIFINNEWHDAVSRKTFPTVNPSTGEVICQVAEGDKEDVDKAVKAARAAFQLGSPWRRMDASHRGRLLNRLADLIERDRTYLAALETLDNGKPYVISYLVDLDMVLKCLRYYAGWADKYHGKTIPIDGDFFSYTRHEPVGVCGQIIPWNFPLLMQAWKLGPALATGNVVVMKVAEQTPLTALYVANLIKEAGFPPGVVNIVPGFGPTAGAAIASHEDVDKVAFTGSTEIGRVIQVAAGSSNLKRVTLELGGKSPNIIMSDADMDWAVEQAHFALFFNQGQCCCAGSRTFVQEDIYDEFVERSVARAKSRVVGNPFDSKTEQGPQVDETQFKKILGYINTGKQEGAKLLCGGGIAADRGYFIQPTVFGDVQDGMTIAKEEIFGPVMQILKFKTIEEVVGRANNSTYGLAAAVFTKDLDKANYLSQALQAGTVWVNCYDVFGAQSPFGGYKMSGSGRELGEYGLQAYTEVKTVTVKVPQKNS
Method in brief: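 Enzyme at 0.5 µg/mL preincubated 15 min with varied inhibitor concentrations. Reaction started with 2 mM acetaldehyde plus NAD+ in buffer, as for the ALDH1A1 assay.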

[4] = tested on: UACC-903; assay: Antiproliferative activity against human UACC 903 cells measured after 72 hrs by MTS assay; type: functional, cell-based; conditions: UACC-903, 72 h
Method in brief: (§1)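 Cells seeded at 5,000 per well, left overnight at 37°C in 5% CO2, then exposed to a range of compound concentrations for 72 h. IC50 was fitted from dose-response curves, 3 independent experiments, reported as mean + SD.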

[5] = Antiproliferative activity against human 1205Lu cells measured after 72 hrs by MTS assay; type: functional, cell-based; method in brief: as §1
[6] = Cytotoxicity against human FF2441 cells measured after 72 hrs by MTS assay; type: cell-based; conditions: FF2441, 72 h; method in brief: as §1
[7] = tested on: HCT-116; assay: Antiproliferative activity against human HCT116 cells measured after 72 hrs by MTS assay; type: functional, cell-based; conditions: HCT-116, 72 h; method in brief: as §1
[8] = tested on: HT-29; assay: Antiproliferative activity against human HT-29 cells measured after 72 hrs by MTS assay; type: functional, cell-based; conditions: HT-29, 72 h; method in brief: as §1
[9] = tested on: NCI-H929; assay: Antiproliferative activity against human NCIH929 cells measured after 72 hrs by MTS assay; type: functional, cell-based; conditions: NCI-H929, 72 h; method in brief: as §1
[10] = tested on: U-266; assay: Antiproliferative activity against human U266 cells measured after 72 hrs by MTS assay; type: functional, cell-based; conditions: U-266, 72 h; method in brief: as §1
[11] = tested on: RPMI-8226; assay: Antiproliferative activity against human RPMI8226 cells measured after 72 hrs by MTS assay; type: functional, cell-based; conditions: RPMI-8226, 72 h; method in brief: as §1
[12] = Antiproliferative activity against human MM.1R cells measured after 72 hrs by MTS assay; type: functional, cell-based; method in brief: as §1
[13] = tested on: MM1.S; assay: Antiproliferative activity against human MM.1S cells measured after 72 hrs by MTS assay; type: functional, cell-based; method in brief: as §1
[14] = Toxicity in Swiss-Webster mouse assessed as body weight loss at 5 mg/kg/day, ip for 14 days; type: organism-based; conditions: in vivo, 336 h, time 14 day
Method in brief: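 Swiss-Webster mice received 5 mg/kg/day i.p. once daily for 14 days. Body weight, behaviour and physical distress were monitored, with % weight change compared against DMSO vehicle controls.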

[15] = tested on: HCT-116; assay: Induction of ROS production in human HCT-116 cells at 5 uM incubated for 24 hrs by DCFDA staining based fluorescence microscopic analysis; type: functional, cell-based
[16] = tested on: HCT-116; assay: Induction of ROS production in human HCT-116 cells at 5 uM incubated for 24 hrs in presence of NAC by DCFDA staining based fluorescence microscopic analysis; type: functional, cell-based
[17] = tested on: HCT-116; assay: Induction of lipid peroxidation in human HCT-116 cells at 5 uM incubated for 24 hrs by TBARS assay; type: functional, cell-based
Method in brief: (§2)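 HCT116 cells treated 24 h with 5 µM compound, with or without 10 mM NAC. Pellets were sonicated on ice in PBS and lipids hydrolysed with acetic acid/NaOH. Free MDA was reacted with TBA and read at 530 nm, compared with DMSO control.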

[18] = tested on: HCT-116; assay: Induction of lipid peroxidation in human HCT-116 cells at 5 uM incubated for 24 hrs in presence of NAC by TBARS assay; type: functional, cell-based; method in brief: as §2
[19] = tested on: HCT-116; assay: Induction of apoptosis in human HCT-116 cells at 5 uM incubated for 24 hrs by annexinV- and […] staining based flow cytometry; type: functional, cell-based
Method in brief: (§3)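 HCT116 cells treated 24 h with 5 µM compound, with or without 10 mM NAC. Cells were detached, PBS-washed, stained with Annexin-V-PE and 7-AAD, and analysed by flow cytometry. Annexin-V/7-AAD double-positive cells were scored as late apoptotic, relative to DMSO control.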

[20] = tested on: HCT-116; assay: Induction of apoptosis in human HCT-116 cells at 5 uM incubated for 24 hrs in presence of NAC by annexinV- and […] staining based flow cytometry; type: functional, cell-based; method in brief: as §3
[21] = tested on: HCT-116; assay: Induction of cell cycle arrest in human HCT-116 cells assessed as accumulation of cells at G2/M phase at 5 uM incubated for 24 hrs by PI staining based flow cytometry; type: functional
Method in brief: (§4)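 HCT116 cells given 5 µM compound for 24 h, with or without 10 mM NAC. Cells were detached, PBS-washed, fixed in 70% ethanol and stained with propidium iodide. DNA content read by flow cytometry for cell-cycle distribution.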

[22] = tested on: HCT-116; assay: Induction of cell cycle arrest in human HCT-116 cells assessed as accumulation of cells at G2/M phase at 5 uM incubated for 24 hrs in presence of NAC by PI staining based flow cytometry; type: functional; method in brief: as §4

| IC50 [2] [nM] | IC50 [3] [nM] | SMILES | IC50 [1] [nM] | also measured |
| --- | --- | --- | --- | --- |
|  |  | N=C(N)[Se]Cc1ccc(CN2C(=O)C(=O)c3cc(F)ccc32)cc1 | 2360 |  |
|  |  | N=C(N)[Se]Cc1ccc(CN2C(=O)C(=O)c3cccc(Br)c32)cc1 | > 10000 |  |
|  |  | N=C(N)[Se]Cc1ccc(CN2C(=O)C(=O)c3ccccc32)cc1 | 4010 |  |
|  |  | N=C(N)[Se]Cc1ccc(CN2C(=O)C(=O)c3cccc(F)c32)cc1 | 246 |  |
|  |  | N=C(N)SCc1ccc(CN2C(=O)C(=O)c3cc(F)cc(Br)c32)cc1 | 219 |  |
|  |  | N=C(N)SCc1ccc(CN2C(=O)C(=O)c3cc(Cl)ccc32)cc1 | 3070 |  |
|  |  | O=C1C(=O)N(Cc2ccccc2)c2ccccc21 |  | IC50 [4]: > 100000 nM; IC50 [5]: > 100000 nM; IC50 [6]: > 100000 nM |
|  |  | N=C(N)[Se]Cc1ccc(CN2C(=O)C(=O)c3cc(Br)ccc32)cc1 | 344 |  |
| 8520 | > 10000 | N=C(N)SCc1ccc(CN2C(=O)C(=O)c3cc(Br)ccc32)cc1 | 4880 |  |
|  |  | N=C(N)SCc1ccc(CN2C(=O)C(=O)c3cccc(Br)c32)cc1 | 6320 |  |
|  |  | N=C(N)[Se]Cc1ccc(CN2C(=O)C(=O)c3cc(Cl)ccc32)cc1 | 2770 |  |
|  |  | N=C(N)SCc1ccc(CN2C(=O)C(=O)c3ccccc32)cc1 | 4200 |  |
|  |  | N=C(N)[Se]Cc1ccc(CN2C(=O)C(=O)c3cc(Cl)cc(Cl)c32)cc1 | 327 |  |
| 598 | > 10000 | N=C(N)SCc1ccc(CN2C(=O)C(=O)c3cccc(F)c32)cc1 | 241 |  |
|  |  | N=C(N)SCc1ccc(CN2C(=O)C(=O)c3cccc(C(F)(F)F)c32)cc1 | 246 |  |
|  |  | N=C(N)[Se]Cc1ccc(CN2C(=O)C(=O)c3cc(C(F)(F)F)ccc32)cc1 | 1520 |  |
| 177 | > 10000 | N=C(N)SCc1ccc(CN2C(=O)C(=O)c3cccc(Cl)c32)cc1 | 3590 |  |
|  |  | N=C(N)SCc1ccc(CN2C(=O)C(=O)c3cc(F)ccc32)cc1 | 2860 |  |
| 334 | 2140 | Br.N=C(N)SCc1ccc(CN2C(=O)C(=O)c3cc(C(F)(F)F)ccc32)cc1 | 360 | IC50 [4]: 5700 nM; IC50 [5]: 5700 nM; IC50 [7]: 5700 nM; IC50 [8]: 4900 nM; IC50 [9]: 1500 nM; IC50 [10]: 2600 nM; IC50 [11]: 1600 nM; IC50 [12]: 1700 nM; IC50 [13]: 2200 nM; IC50 [6]: 20700 nM; Activity [14]: 2%; Activity [15]: Active; Activity [16]: inactive; Activity [17]: Active; Activity [18]: inactive; Activity [19]: Active; Activity [20]: inactive; Activity [21]: Active; Activity [22]: inactive |
| 279 | 1640 | Br.N=C(N)SCc1ccc(CN2C(=O)C(=O)c3cc(Cl)cc(Cl)c32)cc1 | 219 | IC50 [4]: 3000 nM; IC50 [5]: 2400 nM; IC50 [7]: 3200 nM; IC50 [8]: 2600 nM; IC50 [9]: 700 nM; IC50 [10]: 2700 nM; IC50 [11]: 1300 nM; IC50 [12]: 1600 nM; IC50 [13]: 1600 nM; IC50 [6]: 5400 nM; Activity [14]: 10% |

| SMILES | IC50 [2] [nM] | IC50 [3] [nM] | IC50 [1] [nM] | also measured |
| --- | --- | --- | --- | --- |
| N=C(N)[Se]Cc1ccc(CN2C(=O)C(=O)c3cc(Br)cc(Br)c32)cc1 | 397 | 2010 | 333 |  |
| N=C(N)[Se]Cc1ccc(CN2C(=O)C(=O)c3cccc(Cl)c32)cc1 | > 10000 | > 10000 | > 10000 |  |
| N=C(N)[Se]Cc1ccc(CN2C(=O)C(=O)c3cc(F)cc(Br)c32)cc1 | 420 | 1920 | 368 |  |
| N=C(N)[Se]Cc1ccc(CN2C(=O)C(=O)c3cccc(C(F)(F)F)c32)cc1 | 657 | 3490 | 251 |  |
